The structures appear in SMILES notation.

The IC50 is the concentration at which inhibition is half-maximal.

The target in assay [1] is T1, 3-hydroxy-3-methylglutaryl-coenzyme A reductase (Rattus norvegicus, UniProt P51639).
T1 sequence (P51639 whole entry): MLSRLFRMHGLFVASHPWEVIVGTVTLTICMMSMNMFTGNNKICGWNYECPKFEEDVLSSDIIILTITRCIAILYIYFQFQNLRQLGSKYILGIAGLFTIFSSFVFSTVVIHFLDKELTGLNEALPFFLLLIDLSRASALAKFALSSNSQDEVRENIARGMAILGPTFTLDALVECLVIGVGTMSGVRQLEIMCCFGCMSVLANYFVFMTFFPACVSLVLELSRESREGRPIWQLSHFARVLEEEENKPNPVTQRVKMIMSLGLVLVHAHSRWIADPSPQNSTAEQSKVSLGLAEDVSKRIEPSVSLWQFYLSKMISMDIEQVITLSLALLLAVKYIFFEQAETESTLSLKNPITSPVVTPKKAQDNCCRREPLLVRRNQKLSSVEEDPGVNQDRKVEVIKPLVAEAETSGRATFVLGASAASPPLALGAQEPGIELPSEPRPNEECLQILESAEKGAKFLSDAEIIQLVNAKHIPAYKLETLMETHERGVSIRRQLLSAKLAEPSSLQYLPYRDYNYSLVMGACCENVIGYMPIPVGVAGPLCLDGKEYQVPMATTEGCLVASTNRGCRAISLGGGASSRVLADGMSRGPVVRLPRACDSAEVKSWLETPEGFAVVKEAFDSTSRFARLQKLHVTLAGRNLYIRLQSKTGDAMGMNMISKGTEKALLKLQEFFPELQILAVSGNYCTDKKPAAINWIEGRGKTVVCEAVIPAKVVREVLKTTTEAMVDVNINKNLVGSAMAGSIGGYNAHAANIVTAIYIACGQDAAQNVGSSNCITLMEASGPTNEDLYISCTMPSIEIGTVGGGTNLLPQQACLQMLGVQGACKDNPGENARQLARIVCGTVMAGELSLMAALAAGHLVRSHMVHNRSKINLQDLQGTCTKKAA
The assay can be described thus: Inhibition of HMG-CoA reductase in rat liver microsomes. Also on record: species or system Microsome. In general terms: Liver microsomes are vesicles of endoplasmic reticulum, rich in cytochrome P450 enzymes.

Assay [2] in a line: Inhibition of cholesterol synthesis in rat hepatocytes. The class given is functional, cell-based. The conditions noted are these: Hepatocyte.
For another assay, the system named is L6. The assay can be described thus: Inhibition of cholesterol synthesis in L6 myocytes. As to conditions: Rattus norvegicus. Type of assay: functional, cell-based.
Assay [3] has as its system Hamster. The assay can be described thus: Inhibition of cholesterol synthesis in hamster at 10 mg/kg, po after 2 to 4 hrs relative to control. The class given is functional, Cricetinae. Also on record: scale not given: the % may be the effect or the level left. In short, it runs like this: (§1)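 Male Syrian Golden hamsters received a single oral 10 mg/kg dose. A bolus of sodium 14C-acetate was given at 2, 3 or 4 h post-dose, giving 2–4, 3–5 and 4–6 h windows. Label incorporated into plasma cholesterol was measured over the following 2 h. Results are reported as percent change in incorporation relative to vehicle-dosed animals.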

In assay [4] the test system is Hamster. The assay can be described thus: Inhibition of cholesterol synthesis in hamster at 10 mg/kg, po after 4 to 6 hrs relative to control. Also on record: scale not given: the % may be the effect or the level left. The class given is functional, Cricetinae. Put shortly:
as §1

`CC(C)c1c(C(=O)N(C)Cc2ccccc2)nn(-c2ccc(F)cc2)c1CC[C@@H](O)C[C@@H](O)CC(=O)O`: the results for the IC50 (in assay [1]; in assay [2]; in the assay with L6) were 6.2 nM, 0.31 nM and 2870 nM, respectively. Also, the Activity in the assay on Hamster [3] is reported as -61%; in the assay on Hamster [4], -16%.
`CCOc1cccc(CN(C)C(=O)c2nn(-c3ccc(F)cc3)c(OC[C@@H](O)C[C@@H](O)CC(=O)O)c2C(C)C)c1`: the IC50 amounted to 16 nM in assay [1], 2.8 nM in assay [2] and 3550 nM in the assay on L6.
On to `CC(C)c1c(C(=O)NCC2CCCCC2)nn(-c2ccc(F)cc2)c1OC[C@@H](O)C[C@@H](O)CC(=O)O`, for which the IC50 in assay [1] was 17 nM; in assay [2], 56 nM.
Turning to `CC(C)c1c(C(=O)NCc2ccccn2)nn(-c2ccc(F)cc2)c1OC[C@@H](O)C[C@@H](O)CC(=O)O`, the 50% inhibitory concentration (IC50) turned out to be 25 nM in assay [1] and 7.5 nM in assay [2].
Turning to `COc1cc(CN(C)C(=O)c2nn(-c3ccc(F)cc3)c(OC[C@@H](O)C[C@@H](O)CC(=O)O)c2C(C)C)cc(OC)c1`, the IC50 came out at 43 nM in assay [1] and 7.1 nM in assay [2].
In the case of `CC(C)c1c(C(=O)N(C)Cc2ccccc2)nn(-c2ccc(F)cc2)c1OC[C@@H](O)C[C@@H](O)CC(=O)O`, the IC50 in assay [1] came out at 5.2 nM; in assay [2], 1.1 nM; in the assay on L6, 6720 nM. The values for the Activity with Hamster [3] and in the assay on Hamster [4] were -49% and 26%, respectively.
Regarding `CC(C)c1c(C(=O)N2CCC[C@H](c3ccccc3)C2)nn(-c2ccc(F)cc2)c1OC[C@@H](O)C[C@@H](O)CC(=O)O`, the IC50 stood at 4.8 nM in assay [1], 1.5 nM in assay [2] and 1110 nM with L6. In addition, in the assay with Hamster [3], the Activity is -15%.
Regarding `CC(C)c1c(C(=O)NCc2ccccc2Cl)nn(-c2ccc(F)cc2)c1OC[C@@H](O)C[C@@H](O)CC(=O)O`, the values for the IC50 (in assay [1]; in assay [2]; in the assay with L6) were 9.5 nM, 76 nM and 8450 nM, respectively.
For `Cc1ccc(CNC(=O)c2nn(-c3ccc(F)cc3)c(CC[C@@H](O)C[C@@H](O)CC(=O)O)c2C(C)C)cc1`, the IC50 in assay [1] was found to be 2.5 nM; in assay [2] it was 1.1 nM; in the assay with L6, 800 nM. Further, the Activity is -74% with Hamster [3] and -15% in the assay with Hamster [4].
For `CC(C)c1c(C(=O)N(C)Cc2cccc(F)c2)nn(-c2ccc(F)cc2)c1CC[C@@H](O)C[C@@H](O)CC(=O)O` the same measures were 4.1 nM, 0.16 nM, 1900 nM, -66% and -12%.
Turning to `CC(C)c1c(C(=O)N2CCCC2c2ccccc2)nn(-c2ccc(F)cc2)c1OC[C@@H](O)C[C@@H](O)CC(=O)O` (some centres not stated), the figures for the IC50 (in assay [1]; in assay [2]; with L6) were 14 nM, 8 nM and 4340 nM, respectively.
For `Cc1cccc(CN(C)C(=O)c2nn(-c3ccc(F)cc3)c(OC[C@@H](O)C[C@@H](O)CC(=O)O)c2C(C)C)c1` the same measures were 37 nM, 2.5 nM and 18500 nM.
In the case of `CC(C)c1c(C(=O)N(C)Cc2cccc(C(F)(F)F)c2)nn(-c2ccc(F)cc2)c1OC[C@@H](O)C[C@@H](O)CC(=O)O`, the IC50 in assay [1] was determined as 31 nM; in assay [2] it was 12 nM.
For the compound `CC(C)c1c(C(=O)NCCc2ccccc2)nn(-c2ccc(F)cc2)c1OC[C@@H](O)C[C@@H](O)CC(=O)O`, the IC50 came to 15 nM in assay [1], 14 nM in assay [2] and 760 nM with L6.
For the compound `Cc1ccc(CN(C)C(=O)c2nn(-c3ccc(F)cc3)c(OC[C@@H](O)C[C@@H](O)CC(=O)O)c2C(C)C)cc1`, the IC50 in assay [1] is 37 nM; in assay [2], 1.2 nM; in the assay with L6, 1250 nM.
For `COc1cccc(CNC(=O)c2nn(-c3ccc(F)cc3)c(OC[C@@H](O)C[C@@H](O)CC(=O)O)c2C(C)C)c1`, the IC50 in assay [1] came out at 16 nM; in assay [2] it was 8.4 nM; in the assay on L6, 8750 nM. Further, the Activity in the assay on Hamster [4] came to 37%.
The like results for `CC(C)c1c(C(=O)NCc2ccccc2)nn(-c2ccc(F)cc2)c1OC[C@@H](O)C[C@@H](O)CC(=O)O` were, in that order, 3.8 nM, 14 nM, 880 nM and 41%.
For `Cc1ccccc1CNC(=O)c1nn(-c2ccc(F)cc2)c(OC[C@@H](O)C[C@@H](O)CC(=O)O)c1C(C)C` the same measures were 17 nM, 0.88 nM, 2850 nM and 39%.
Turning to `CC(C)c1c(C(=O)NCc2ccc(Cl)cc2)nn(-c2ccc(F)cc2)c1OC[C@@H](O)C[C@@H](O)CC(=O)O`, the IC50 in assay [1] stood at 6.7 nM; in assay [2], 44 nM.
With `CCN(Cc1ccccc1)C(=O)c1nn(-c2ccc(F)cc2)c(OC[C@@H](O)C[C@@H](O)CC(=O)O)c1C(C)C`, the IC50 came to 14 nM in assay [1], 4.7 nM in assay [2] and 2660 nM in the assay with L6.
In the case of `CC(C)c1c(C(=O)NCc2cccc(Cl)c2)nn(-c2ccc(F)cc2)c1OC[C@@H](O)C[C@@H](O)CC(=O)O`, the IC50 in assay [1] is 5.4 nM; in assay [2], 9.9 nM.
On to `CC(C)c1c(C(=O)N(C)Cc2ccc(F)cc2)nn(-c2ccc(F)cc2)c1OC[C@@H](O)C[C@@H](O)CC(=O)O`, for which the IC50 stood at 18 nM in assay [1], 3.8 nM in assay [2] and 2800 nM with L6. The Activity in the assay with Hamster [4] is recorded as 91%.
For `COc1cccc(CN(C)C(=O)c2nn(-c3ccc(F)cc3)c(OC[C@@H](O)C[C@@H](O)CC(=O)O)c2C(C)C)c1` the same measures were 21 nM, 1.6 nM, 9460 nM and 53%.
On to `CC(C)c1c(C(=O)N2CCCCC2)nn(-c2ccc(F)cc2)c1OC[C@@H](O)C[C@@H](O)CC(=O)O`, for which the IC50 in assay [1] was found to be 47 nM; in assay [2] it was 3.8 nM; with L6, 32200 nM.
The like results for `CC(C)c1c(C(=O)NCc2cccc(F)c2F)nn(-c2ccc(F)cc2)c1OC[C@@H](O)C[C@@H](O)CC(=O)O` were, in that order, 2 nM, 19 nM and 120 nM.
Turning to `CC(C)c1c(C(=O)N(C)[C@H](C)c2ccccc2)nn(-c2ccc(F)cc2)c1OC[C@@H](O)C[C@@H](O)CC(=O)O`, the IC50 in assay [1] was 21 nM; in assay [2], 11 nM.
Turning to `Cc1cccc(CNC(=O)c2nn(-c3ccc(F)cc3)c(OC[C@@H](O)C[C@@H](O)CC(=O)O)c2C(C)C)c1`, the IC50 in assay [1] came out at 4.9 nM; in assay [2], 0.99 nM; in the assay with L6 it was 280 nM.
For `CC(C)c1c(C(=O)N(C)Cc2cccc(F)c2F)nn(-c2ccc(F)cc2)c1OC[C@@H](O)C[C@@H](O)CC(=O)O` the same measures were 14 nM, 2.8 nM and 860 nM.
For the compound `CCCCNC(=O)c1nn(-c2ccc(F)cc2)c(OC[C@@H](O)C[C@@H](O)CC(=O)O)c1C(C)C`, the results for the IC50 in assay [1] and in assay [2] were 76 nM and 39 nM, respectively.
Turning to `COc1ccc(CNC(=O)c2nn(-c3ccc(F)cc3)c(OC[C@@H](O)C[C@@H](O)CC(=O)O)c2C(C)C)cc1`, the half-inhibitory concentration (IC50) amounted to 12 nM in assay [1] and 37 nM in assay [2].
For `COc1ccccc1CNC(=O)c1nn(-c2ccc(F)cc2)c(OC[C@@H](O)C[C@@H](O)CC(=O)O)c1C(C)C` the same measures were 22 nM and 83 nM.

The values above are taken from ChEMBL document CHEMBL1139802, “Pyrazole inhibitors of HMG-CoA reductase: an attempt to dramatically reduce synthetic complexity through minimal analog re-design” (Bioorg Med Chem Lett, 2007).
